MEKK2wt PB1 HTS – modulators of MEK5 binding to wildtype MEKK2, primary screen, biochemical, multiplex bead flow cytometry, Alexa488-MEK5; Alexa488-MEK5 binding to MEKK2 WT; actives lie on both sides; binding response (% of control), % at 10 µM; hit rate 1.1% among 290,000; AID 1531, 2009; in the data active = binding response below about 67% or above about 130%
ATG4B inh – ATG4B protease inhibitors, primary screen, biochemical, fluorescence, uHTS; ATG4B cleavage of LC3-PLA2, NBD-HPC fluorescence, 1 h; inhibition, % at 8.33 µM; Cysteine protease ATG4B (Homo sapiens), Q9Y4P1; hit rate 0.51% among 340,000; in the data active = inhibition above about 40%
Target sequence (Q9Y4P1 whole entry, looked up): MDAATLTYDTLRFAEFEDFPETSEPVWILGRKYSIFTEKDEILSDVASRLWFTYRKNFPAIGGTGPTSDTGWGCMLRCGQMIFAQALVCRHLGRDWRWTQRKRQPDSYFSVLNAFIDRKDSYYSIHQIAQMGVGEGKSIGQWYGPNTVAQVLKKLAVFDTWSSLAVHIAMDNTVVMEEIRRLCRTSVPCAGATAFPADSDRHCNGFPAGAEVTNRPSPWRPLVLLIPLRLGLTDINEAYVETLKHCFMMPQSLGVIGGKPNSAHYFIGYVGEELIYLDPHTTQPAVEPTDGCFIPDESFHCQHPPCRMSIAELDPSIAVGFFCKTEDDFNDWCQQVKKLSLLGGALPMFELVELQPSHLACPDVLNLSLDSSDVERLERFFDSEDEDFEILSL
MEKK3 PB1 HTS – modulators of MEKK3-MEK5 PB1 binding, primary screen, biochemical, wildtype MEKK3, multiplex bead flow cytometry, Alexa488-MEK5; Mitogen-activated protein kinase kinase kinase 3 (Homo sapiens), Q99759; bead-based flow cytometry, Alexa488-MEK5 binding to MEKK3; actives lie on both sides; 0 = blocked by unlabeled MEK5, 100 = vehicle; binding response (% of control), % at 10 µM; hit rate 1.4% among 290,000; AID 1529, 2009;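 active = binding response more than 3 SD above or below the average of its plate-row segment, actives on both sides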;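 also: Alexa488 bead fluorescence after subtracting the streptavidin-only scavenger bead signal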
Beta2AR agonist – beta2AR agonists driving receptor internalization, primary screen, cell-based, FAP fluorogen, flow cytometry. response, % (no concentration beside the values). Am2.2-beta2AR cells. hit rate 0.43% among 340,000. Beta-2 adrenergic receptor (Homo sapiens), P07550;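 active = response above a set limit, near 3 SD of response in nonfluorescent compounds, cut at about 42% in these data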
MEKK2 mut-MEK5 – MEK5 binding signal on mutant MEKK2 PB1, primary screen, biochemical, multiplex bead flow cytometry, Alexa488-MEK5. Alexa488-MEK5 binding to MEKK2 mutant. hit rate 0.35% among 290,000. AID 1530, 2009. percent response, % at 10 µM; in the data active = percent response above about 24%, passing the limit was not always enough
Dynein cargo inh – inhibitors of GR-EGFP nuclear translocation, primary screen, dynein cargo transport inhibitor project, imaging, high-content, 3617.4 mouse cells; test concentration mostly 20 µM; stimulated with dexamethasone, 1 µM; active compounds read low; hit rate 0.47% among 220,000; z-score, hits read low;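 active = plate z-score of nuclear minus cytoplasmic receptor signal below a set negative limit, without overly bright fluorescence or cell loss, cut at about -3.5 in these data, passing the limit was not always enough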;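 also: z-score of nuclear minus cytoplasmic ring GR-EGFP intensity difference per well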
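Buffer or medium: tet-free medium with charcoal-stripped serum / Also added: dexamethasone agonist, 1.0 µM final, for 30 min / Timing: induction 48 h, compound 1 h, agonist 30 min / Measured by: high-content fluorescence imaging after fixation / Read-out: nuclear-to-cytoplasmic GR-EGFP distribution per well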
MEKK2wt confirm – modulators of MEK5 binding to wildtype MEKK2, confirmation, biochemical, single concentration, multiplex bead flow cytometry; shares compounds with MEKK3 PB1 HTS; Alexa488-MEK5 binding to MEKK2 WT; actives lie on both sides; binding response (% of control), % at 10 µM; hit rate 2.4% among 5,900; AID 1892, 2009; in the data active = binding response below about 16% or above about 210%; inactive = in between
MEKK2mut confirm – mutant MEKK2 PB1-MEK5 binding signal retest – biochemical, single concentration, multiplex bead flow cytometry, confirmation | shares compounds with MEKK3 PB1 HTS | Alexa488-MEK5 binding to MEKK2 mutant | percent response, % at 10 µM | hit rate 2% among 5,900; in the data active = percent response mostly above about 71%, no sharp cut-off; inactive = mostly below about 38%;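 also: higher means compound restores mutant binding toward wildtype level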
MEKK3-MEK5 inh – MEKK3 wild-type PB1 binding to MEK5, inhibitors, confirmation, biochemical, bead multiplex flow cytometry, single concentration, wildtype. shares compounds with MEKK3 PB1 HTS. Alexa488-MEK5 binding to MEKK3; active compounds read low. binding response (% of control), % at 10 µM. hit rate 1.8% among 5,900;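 active = binding response below 72% of control, or above a set upper limit, though filed actives all read lower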;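 also: 100% = DMSO only wells and 0% = binding blocked by excess unlabeled MEK5; lower values mean stronger disruption of MEK5 binding to MEKK3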
An asterisk follows results filed as active; [ ] = remark or other dose. Most compounds without a hit are left out; they make up all but 2.9% or so of the library.

For O=C(Nc1ccc(-c2nc3ccccc3[nH]2)cc1)c1ccc2c(c1)OCO2 the results were MEKK2wt PB1 HTS 83, ATG4B inh -34, MEKK3 PB1 HTS 81*[inhibitor], Beta2AR agonist -6, MEKK2 mut-MEK5 -5, Dynein cargo inh 0.73, MEKK2wt confirm 84, MEKK2mut confirm -13 and MEKK3-MEK5 inh 85.
Cc1ccc(C(=O)COC(=O)c2c(C)cc(=O)oc2C)cc1[N+](=O)[O-] was read as MEKK2wt PB1 HTS 106, ATG4B inh -7, MEKK3 PB1 HTS 160*, Beta2AR agonist 0, MEKK2 mut-MEK5 1, Dynein cargo inh 0.59, MEKK2wt confirm 105, MEKK2mut confirm 8 and MEKK3-MEK5 inh 102.
For COc1ccc2c(c1)c(/C=N/Nc1nc3ccccc3[nH]1)c(C)n2C the results were MEKK2wt PB1 HTS 164*, ATG4B inh -14, MEKK3 PB1 HTS 103, Beta2AR agonist 14, MEKK2 mut-MEK5 51*, Dynein cargo inh 0.27, MEKK2wt confirm 165, MEKK2mut confirm 41 and MEKK3-MEK5 inh 107.
O=C(OCC1COc2ccccc2O1)c1c(F)cccc1F (stereo unspecified) was read as MEKK2wt PB1 HTS 76, ATG4B inh 9, MEKK3 PB1 HTS 66*[inhibitor], Beta2AR agonist 2, MEKK2 mut-MEK5 -20, Dynein cargo inh -0.34, MEKK2wt confirm 105, MEKK2mut confirm -4 and MEKK3-MEK5 inh 103.
`CCCCCc1cc(=O)oc2c(C(CCN3CCCC(C)C3)c3ccc(OC)cc3)c(OC)cc(OC)c12` (stereo unspecified) gave MEKK2wt PB1 HTS 153*, ATG4B inh 24, MEKK3 PB1 HTS 110, Beta2AR agonist 34, MEKK2 mut-MEK5 58*, Dynein cargo inh -0.56, MEKK2wt confirm 206, MEKK2mut confirm 107* and MEKK3-MEK5 inh 105.
`CCCC1=NN(C(=O)CCc2ccccc2O)C(O)(C(F)(F)F)C1` (stereo unspecified) gave MEKK2wt PB1 HTS 107, ATG4B inh 2, MEKK3 PB1 HTS 138*, Beta2AR agonist 0, MEKK2 mut-MEK5 3, Dynein cargo inh 0.17, MEKK2wt confirm 97, MEKK2mut confirm 3 and MEKK3-MEK5 inh 100.
`NS(=O)(=O)c1ccc(CCNCc2cc(Br)ccc2OCc2ccccc2)cc1` gave MEKK2wt PB1 HTS 145*, ATG4B inh -18, MEKK3 PB1 HTS 112, Beta2AR agonist 7, MEKK2 mut-MEK5 8, Dynein cargo inh -1.1, MEKK2wt confirm 120, MEKK2mut confirm 5 and MEKK3-MEK5 inh 103.
Screening CCC(Sc1nnc2c3ccccc3n(CC)c2n1)C(=O)Nc1sc2c(c1C#N)CCCC2 (stereo unspecified) returned MEKK2wt PB1 HTS 98, ATG4B inh -6, MEKK3 PB1 HTS 101, Beta2AR agonist -7, MEKK2 mut-MEK5 -1 and Dynein cargo inh 0.58.
O=C1NNC(c2ccccc2)=N/C1=C\c1ccco1 was read as MEKK2wt PB1 HTS 44*[inhibitor], ATG4B inh -5, MEKK3 PB1 HTS 57, Beta2AR agonist 1, MEKK2 mut-MEK5 -35, Dynein cargo inh -2.6, MEKK2wt confirm 100, MEKK2mut confirm 5 and MEKK3-MEK5 inh 103.
CCCN(CCC)C(C)C(=O)NCC1(c2ccccc2)CCCC1 (stereo unspecified) was read as MEKK2wt PB1 HTS 103, ATG4B inh -5, MEKK3 PB1 HTS 104, Beta2AR agonist 3, MEKK2 mut-MEK5 3 and Dynein cargo inh 0.42.
`CCCCNC(=S)NNC(=O)c1ccncc1` gave MEKK2wt PB1 HTS 50, ATG4B inh -8, MEKK3 PB1 HTS 35*[inhibitor], Beta2AR agonist -1, MEKK2 mut-MEK5 -16, Dynein cargo inh 0.39, MEKK2wt confirm 102, MEKK2mut confirm -2 and MEKK3-MEK5 inh 104.
Screening N#CC1(C#N)COC23CCCCC2C1(C#N)C(=N)O3 (stereo unspecified) returned MEKK2wt PB1 HTS 96, ATG4B inh 4, MEKK3 PB1 HTS 97, Beta2AR agonist 2, MEKK2 mut-MEK5 1 and Dynein cargo inh -2.9.
Screening Nc1cccc(CN2CCCC2)c1 returned MEKK2wt PB1 HTS 111, ATG4B inh 0, MEKK3 PB1 HTS 102, Beta2AR agonist 7, MEKK2 mut-MEK5 6 and Dynein cargo inh -0.69.
For COC(=O)c1cc(C)cc(=O)o1 the results were MEKK2wt PB1 HTS 99, ATG4B inh -5, MEKK3 PB1 HTS 100, Beta2AR agonist 3, MEKK2 mut-MEK5 -1 and Dynein cargo inh 0.65.
CC(=O)NS(=O)(=O)c1ccc(NC(=O)CC23CC4CC(CC(Br)(C4)C2)C3)cc1 was read as MEKK2wt PB1 HTS 103, ATG4B inh 4, MEKK3 PB1 HTS 100, Beta2AR agonist -3 and MEKK2 mut-MEK5 3.
Screening CC(C)(C)c1ccc(COC(=O)Nc2ccc(F)cc2)cc1 returned MEKK2wt PB1 HTS 104, ATG4B inh -2, MEKK3 PB1 HTS 102, Beta2AR agonist 2, MEKK2 mut-MEK5 2 and Dynein cargo inh 1.3.
For Cc1ccc(SCc2cc(=O)[nH]c(/N=C(\N)Nc3cccc4ccccc34)n2)cc1 the results were MEKK2wt PB1 HTS 108, ATG4B inh -2, MEKK3 PB1 HTS 137*, Beta2AR agonist 16, MEKK2 mut-MEK5 0, Dynein cargo inh 1.1, MEKK2wt confirm 101, MEKK2mut confirm -7 and MEKK3-MEK5 inh 104.
CCC1CCCCN1C(=S)Nc1cccc(S(=O)(=O)N(C)C)c1 (stereo unspecified) was read as MEKK2wt PB1 HTS 99, ATG4B inh 0, MEKK3 PB1 HTS 101, Beta2AR agonist 3, MEKK2 mut-MEK5 -4 and Dynein cargo inh -0.88.
For Brc1ccc2ncnc(NCc3ccco3)c2c1 the results were MEKK2wt PB1 HTS 102, ATG4B inh -7, MEKK3 PB1 HTS 105, Beta2AR agonist -3, MEKK2 mut-MEK5 -3 and Dynein cargo inh -0.59.
